Molecular target: metallo-beta-lactamase IMP-1 (Pseudomonas aeruginosa)
Test: IMP-1 metallo-beta-lactamase inhibitors, Ki determination, late-stage follow-up, nonselective VIM-2 MBL inhibitor project, biochemical, absorbance, Ki and Km (AID 624084)
Details: recombinant IMP-1, nitrocefin hydrolysis absorbance 495 nm, kinetic
Method in brief: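 System: IMP-1 enzyme; Medium: HEPES buffer pH 7.1 with ZnSO4 and Brij 35; Also added: nitrocefin substrate across a range of concentrations; Dosing: varied inhibitor concentrations; Timing: 6 min continuous absorbance reading at room temperature; Measured by: continuous absorbance at 495 nm from nitrocefin cleavage; Read-out basis: Ki from mixed-inhibition model fit.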

## CN1CCN(NC(=O)CN2C(=O)/C(=C/c3c(Cl)ccc(Cl)c3Cl)SC2=S)CC1
  Ki: 0.93 µM

Source: PubChem BioAssay AID624084 (The Scripps Research Institute Molecular Screening Center, 2012)
